This is an account of results in ChEMBL document CHEMBL1124612, “Synthesis and structure-activity relationships of a series of anxioselective pyrazolopyridine ester and amide anxiolytic agents” (J Med Chem, 1989).

The source made the active and inactive calls. No cut-off for these calls is given here.

The test system of data set [1] is Rattus norvegicus. Description: Minimum effective dose (ip) tested for its anxiolytic activity in rat using the shock-induced suppression of drinking (SSD) test; NS is No Significant activity at 25 mg/KG. The class given is functional, organism-based. A digest of the protocol: (§1)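 Shock-induced suppression of drinking (Vogel-type conflict) in rats, with compounds given intraperitoneally at one or more dose levels, 8 rats per dose. MED is the lowest dose giving a significant increase (p < 0.05, Student's t test) in the mean number of shocks taken versus vehicle control.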

Data set [2] has as its target GABA-A receptor; anion channel. Description: (§2) Inhibition of [3H]flunitrazepam binding to GABA-A benzodiazepine receptor of rat cerebral cortex. Format: tissue-based.
Data set [3] concerns Rattus norvegicus. Description: Minimum effective dose (ip) tested for its anxiolytic activity in rat using the shock-induced suppression of drinking (SSD) test; NS is No Significant activity at 160 mg/Kg. Format: functional, organism-based. A digest of the protocol: as §1
The target in data set [4] is T1, GABA-A receptor; anion channel (Rattus norvegicus) (UniProt O09028+P15431+P18506+P18508+P19969+P20236+P23574+P23576+P28471+P28473+P30191+P62813+P63079+P63138+Q91ZM7+Q9ES14). The data set can be described thus: Displacement of [3H]flunitrazepam from GABA-A benzodiazepine receptor of rat cerebral cortex at 5000 nM. Format: tissue-based. An outline of the steps: (§3)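 Rat cerebral cortex membranes were incubated with [3H]flunitrazepam in the presence of the test agent at a single concentration (nM), run in triplicate with under 7% variation between values. Binding is reported as % inhibition of [3H]flunitrazepam binding.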

In data set [5] the test system is Rattus norvegicus. Description: Minimum effective dose (po) tested for its anxiolytic activity in rat using the shock-induced suppression of drinking (SSD) test; NS is No Significant activity at 100 MG/kG. As to conditions: 100 M. Format: functional, organism-based. An outline of the steps: (§4)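 Rats (n = 8 per dose) were dosed orally at one or more levels and then run in the shock-induced suppression of drinking conflict test. MED is the dose producing a significant rise (p < 0.05, Student's t test) in mean shocks accepted relative to vehicle-treated controls.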

Data set [6] deals with GABA-A receptor; anion channel. Description: Inhibition of [3H]flunitrazepam binding to GABA-A benzodiazepine receptor of rat cerebral cortex (Not Significant at 5000 nM). The class given is tissue-based. An outline of the steps:
as §3

The subject of data set [7] is Rattus norvegicus. The data set can be described thus: Minimum effective dose (ip) tested for its anxiolytic activity in rat using the shock-induced suppression of drinking (SSD) test. Format: functional. The settings on record: read-out: MED. An outline of the steps: as §1
Data set [8] relates to Rattus norvegicus. Description: Minimum effective dose (po) tested for its anxiolytic activity in rat using the shock-induced suppression of drinking (SSD) test. Format: functional. The settings on record: read-out: MED. An outline of the steps: as §4
In data set [9] the test system is Rattus norvegicus. The data set can be described thus: Minimum effective dose (ip) tested for its anxiolytic activity in rat using the shock-induced suppression of drinking (SSD) test; NS is No Significant activity at 25 mg/Kg. Format: functional, organism-based. An outline of the steps:
as §1

The target in data set [10] is T1, GABA-A receptor; anion channel (Rattus norvegicus). The data set can be described thus: Displacement of [3H]flunitrazepam from GABA-A benzodiazepine receptor of rat cerebral cortex at 500 nM. Format: tissue-based. A digest of the protocol:
as §3
On the technique in general: Displacement assays read how much labelled ligand stays bound in the presence of the test substance.

Data set [11] has as its system Rattus norvegicus. Description: Minimum effective dose (ip) tested for its anxiolytic activity in rat using the shock-induced suppression of drinking (SSD) test; NS is No Significant activity at 50 mg/Kg. Format: functional, organism-based. An outline of the steps: as §1
Data set [12] concerns Rattus norvegicus. The data set can be described thus: Minimum effective dose (po) tested for its anxiolytic activity in rat using the shock-induced suppression of drinking (SSD) test; NS is No Significant activity at 50 mg/Kg. The class given is functional, organism-based. An outline of the steps:
as §4

The subject of data set [13] is Monkey. Description: Compound was tested for activity using primate conflict test in monkey. The class given is functional. The settings on record: Cercopithecidae, in Primates; read-out: MED.
The nature of data set [14]: Ethanol interaction ratio (EIR) of the compound. Format: ADME. A digest of the protocol: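 Ratio computed as rat rotorod ED50 for drug given with ethanol (mg/kg) divided by the SSD minimum effective dose (mg/kg), both orally. The SSD MED is the lowest dose (N=8/dose) giving a significant rise (p < 0.05, Student's t test) in mean shocks taken versus vehicle in the rat shock-induced suppression of drinking test.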

Data set [15] deals with Rattus norvegicus. The data set can be described thus: Compound was tested in vivo for activity to induce sedation or ataxia in rat using rotarod test. The class given is functional. For orientation: The rotarod test checks motor coordination on a turning rod.
The test system of data set [16] is Rattus norvegicus. The data set can be described thus: Compound was tested in vivo for antagonistic activity against metrazole-induced convulsions in rat. The class given is functional.
The species named for data set [17] is Rattus norvegicus. The data set can be described thus: Compound was tested for activity against ethanol-induced impairment of rotarod performance in rat. The class given is functional.
Data set [18] is filed under the species Rattus norvegicus. Description: Sedative liability index (SLI) to indicate the separation between the anxiolytic and ataxic doses in rats. The class given is functional. A digest of the protocol: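 Ratio computed as rat rotorod ED50 (mg/kg) divided by the SSD minimum effective dose (mg/kg), with both given orally. The SSD MED is the lowest dose (N=8/dose) giving a significant increase (p < 0.05, Student's t test) in mean shocks taken over vehicle control in the rat shock-induced suppression of drinking test.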

Data set [19] deals with T1, GABA-A receptor; anion channel (Rattus norvegicus). Description: Displacement of [3H]flunitrazepam from GABA-A benzodiazepine receptor of rat cerebral cortex at 50 nM. Format: tissue-based. An outline of the steps: as §3
Data set [20] has as its system GABA-A receptor; anion channel. Description: Inhibition of [3H]flunitrazepam binding to GABA-A benzodiazepine receptor of rat cerebral cortex at 500 nM. The class given is tissue-based. An outline of the steps:
as §3

The test system of data set [21] is Rattus norvegicus. Description: Minimum effective dose (ip) tested for its anxiolytic activity in rat using the shock-induced suppression of drinking (SSD) test; NS is No Significant activity at 5 mg/Kg. Format: functional, organism-based. An outline of the steps:
as §1

For data set [22], the system named is Rattus norvegicus. Description: Minimum effective dose (ip) tested for its anxiolytic activity in rat using the shock-induced suppression of drinking (SSD) test; NS is No Significant activity at […]. Format: functional, organism-based. A digest of the protocol: as §1
Data set [23] deals with Rattus norvegicus. Description: Minimum effective dose (po) tested for its anxiolytic activity in rat using the shock-induced suppression of drinking (SSD) test; NS is No Significant activity at […]. Format: functional, organism-based. A digest of the protocol:
as §4

Data set [24] concerns the target GABA-A receptor; anion channel. Described as §2. Format: tissue-based. A digest of the protocol:
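[3H]Flunitrazepam displacement from rat cerebral cortex benzodiazepine receptors, run in triplicate with under 7% variation between values. IC50 is the concentration (nM) giving half-maximal inhibition of binding, determined from three or more concentrations.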
The source holds these as a separate data set.

In data set [25] the target is GABA-A receptor; anion channel. Description: Inhibition of [3H]flunitrazepam binding to GABA-A benzodiazepine receptor of rat cerebellum. Format: tissue-based.
The species entered for data set [26] is Rattus norvegicus. The data set can be described thus: Compound was tested for activity against ethanol-induced impairment of rota rod performance in rat. The class given is functional.
Data set [27] addresses GABA-A receptor; anion channel. The data set can be described thus: Inhibition of [3H]flunitrazepam binding to GABA-A benzodiazepine receptor of rat cortex.
The target of data set [28] is T1, GABA-A receptor; anion channel (Rattus norvegicus). The data set can be described thus: Displacement of [3H]flunitrazepam from GABA-A benzodiazepine receptor of rat cerebral cortex at 800 nM. The class given is tissue-based. A digest of the protocol:
as §3

Turning to `C=CCOC(=O)c1c(C)nc2c(cnn2CC=C(C)C)c1N`, in data set [1], the MED entry was “inactive”. Moreover, the IC50 (as a rule, the midpoint of a concentration-inhibition curve) in [2] was determined as 6.4 nM.
For `CCOC(=O)c1cc2cnn(CC)c2nc1C`, in data set [3], the NS entry is “inactive”. Further, the inhibition – broadly, the share of the control response that was lost under treatment – in data set [4] came out at 14%.
As to `C=CCOC(=O)c1cnc2c(cnn2CCCCC)c1N`, the MED result in [5] was “inactive”. Also, the IC50 in data set [2] is 16 nM.
In the case of `CCNc1c(C(=O)OCC)c(C)nc2c1cnn2CC`, the half-maximal inhibitory concentration (IC50) result in data set [6] is recorded as “Not Active”. Further, in data set [7], the minimal effective dose turned out to be 25 mg/kg.
As to `CCCCCn1ncc2c(N)c(C(=O)OC(C)C)c(C)nc21`, the minimal effective dose in data set [8] was 50 mg/kg. Further, the inhibition in data set [4] came out at 48%.
As for `CCOC(=O)c1c(C)nc2c(c(C)nn2CC)c1N`, the concentration for half-maximal inhibition (IC50) entry in data set [6] was “Not Active”. The MED result in data set [9] was “inactive”.
Regarding `CCCCCn1ncc2c(N)c(C(=O)OCC(C)C)c(C)nc21`, the MED entry in data set [9] is “inactive”. Further, the inhibition in data set [10] worked out at 55%.
For `CCCCCn1ncc2c(N)c(C(=O)OC)c(C)nc21`, in data set [4], the inhibition turned out to be 54%.
For `CCCCCn1ncc2c(N)cc(C)nc21`, the inhibition in [4] came to 13%. In addition, in [11], the minimal effective dose result was “inactive”.
Consider `CCCCCn1ncc2c(N)c(C(=O)NCCCC)c(C)nc21`, for which the MED entry in data set [12] was “inactive”. The inhibition in data set [4] turned out to be 31%.
In the case of `CN1C(=O)CN=C(c2ccccc2)c2cc(Cl)ccc21` [DIAZEPAM], the minimal effective dose was found to be 1.6 mg/kg in data set [13] and 5 mg/kg in [8]. For the same compound, in data set [14], the EIR is listed as 0.5. In addition, the ED50 (in general, the dose that gives a 50% effect, or the effect in half of the subjects) in data set [15] came out at 10.2 mg/kg; in [16], 8.4 mg/kg; in data set [17] it was 2.5 mg/kg. The same compound displayed an SLI in data set [18] of 2.
`C=CCNC(=O)c1c(C)nc2c(cnn2CCCCC)c1N` returned an inhibition in [19] of 0%. Besides, in data set [8], the minimal effective dose stood at 50 mg/kg.
For the compound `CCCCCn1ncc2c(N)c(C(=O)O)c(C)nc21`, the IC50 result in data set [6] is on record as “Not Active”. Besides, the minimal effective dose result in data set [11] is “inactive”.
With `CCCCCn1ncc2c(O)c(C(=O)OCC)c(C)nc21`, the IC50 entry in [20] is recorded as “Not Active”. Further, the minimal effective dose entry in [11] was “inactive”.
In the case of `C=CCCOC(=O)c1c(C)nc2c(cnn2CCCCC)c1N`, the MED result in data set [11] is “inactive”. The compound also came in with an IC50 in data set [2] of 174 nM.
Turning to `CCCNc1c(C(=O)OCC)c(C)nc2c1cnn2CC`, the IC50 entry in data set [6] is “Not Active”. The MED result in data set [21] is “inactive”.
In the case of `CCCCCn1ncc2c(N)c(C(=O)OCC)c(CC)nc21`, the MED result in data set [22] is “inactive”. In data set [2], this compound gave an IC50 of 302 nM.
With `CCOC(=O)c1c(C)nc2c(cnn2CCC(C)(C)C)c1N`, in data set [11], the minimal effective dose result was “inactive”. In data set [10], this compound gave an inhibition of 38%.
Turning to `CCCCCn1ncc2c(N)c(C(=O)OCC)c(C(C)C)nc21`, the MED result in data set [23] was “inactive”. In addition, the inhibition in data set [10] was determined as 54%.
As to `C#CCCCn1ncc2c(N)c(C(=O)NCC=C)cnc21`, the minimal effective dose in [8] came out at 6.3 mg/kg. This compound came in with a half-maximal inhibitory concentration (IC50) in data set [24] of 9.3 nM.
Turning to `C=CCNC(=O)c1cnc2c(cnn2CCC#CC)c1N`, the minimal effective dose in data set [13] was found to be 3.1 mg/kg; in data set [8], 0.8 mg/kg. The EIR in data set [14] amounted to 3.9. In addition, the ED50 in [15] was 25.1 mg/kg; in [16], 1 mg/kg; in data set [26] it was 3.1 mg/kg. Also, the IC50 in [25] amounted to 19 nM; in [2], 81 nM; in [27] it was 81 nM. Further, the SLI in data set [18] is 31.4.
In the case of `CCOC(=O)c1c(C)nc2c(cnn2CC)c1N(C)C`, the MED entry in data set [9] was “inactive”. Also, in data set [28], the inhibition stood at 13%.
As for `C=CCNC(=O)c1cnc2c(cnn2CCC#CC)c1NC(=O)CC`, the minimal effective dose in data set [8] was 1.6 mg/kg. In data set [10], this compound displayed an inhibition of 28%.
